From article PMC9464004 (Drug Design, Development and Therapy, 2022)
Where two headings read alike, the source gives them in different places.

How the values were obtained:
Chinese healthy subjects [1] = assay type: in vivo, human
How it was run: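 Safety population comprised all randomized subjects receiving ≥1 double-blind dose (200 or 400 mg daily test compound or placebo, 8 days), analysed by treatment received. TEAEs were counted from first dose to study end and graded by NCI-CTCAE. Vital signs, ECG and local-lab haematology, coagulation, biochemistry, serology, urinalysis and pregnancy tests were monitored. Summaries were descriptive, with no significance testing.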

Chinese healthy subjects [2] = test: 24-hour urinary glucose excretion; assay type: in vivo, human
How it was run: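 Randomized, double-blind, placebo-controlled study in healthy Chinese adults given 200 or 400 mg test compound or placebo orally once daily before the first meal for 8 days. Post-dose urine was pooled over 24 h in 0–8 h and 8–24 h fractions on Day 1 and Day 8. Glucose was assayed centrally, with results withheld from investigators, and reported as absolute excretion.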

[3] = assay type: in vivo, human; settings: for CL/F: mean ± SD
How it was run: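 Healthy Chinese adults took 200 or 400 mg test compound once daily for 8 days. Blood was drawn pre/post-dose Day 1, pre-dose Days 2–8 and post-dose Day 8. Parent and main metabolite were measured by validated LC-MS/MS after protein precipitation, with deuterated internal standards. Linear ranges: 2.00–2000 and 10.0–10,000 ng/mL. Noncompartmental analysis used trapezoidal AUC. CL/F came from AUCtau. Below-limit values counted as zero.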

[4] = test system: healthy volunteers in the United States; settings: achieved at the 300mg dose, study LX4211-1-101; cited from earlier work
SGLT2 = settings: cited from earlier work
[5] = cited from earlier work
[6] = across sotagliflozin treatment groups
[7] = sotagliflozin 200 mg qd, 8 days, N=9
[8] = sotagliflozin 400 mg qd, 8 days, N=9
[9] = co-administered with food (high fat/high caloric)

SMILES: CCOc1ccc(Cc2cc([C@@H]3O[C@H](SC)[C@@H](O)[C@H](O)[C@H]3O)ccc2Cl)cc1 [Sotagliflozin]
- tolerability (Chinese healthy subjects [1]; 200 mg and 400 mg per day, 8 days): well tolerated
- PCSAs of QRS interval >110 ms, number of subjects (Chinese healthy subjects [1]; 200mg sotagliflozin, none increased from baseline ≥25%): 2
- asymptomatic alanine aminotransferase (ALT) increase (Chinese healthy subjects [1]; AE in 1 subject (400 mg group)): < 2 × upper limit of normal (ULN)
- constipation, number of subjects (Chinese healthy subjects [1]; [6]): 1
- dizziness, number of subjects (Chinese healthy subjects [1]; [6]): 2
- folliculitis, number of subjects (Chinese healthy subjects [1]; [6]): 1
- TEAE: Blood phosphorus increased (Chinese healthy subjects [1]; [7]): 1 (11.1%) n (%)
- TEAE: Chest discomfort (Chinese healthy subjects [1]; [7]): 1 (11.1%) n (%)
- TEAE: Dizziness (Chinese healthy subjects [1]; [7]): 1 (11.1%) n (%)
- TEAE: Folliculitis (Chinese healthy subjects [1]; [7]): 1 (11.1%) n (%)
- TEAE: Petechiae (Chinese healthy subjects [1]; [7]): 1 (11.1%) n (%)
- TEAE: Proteinuria (Chinese healthy subjects [1]; [7]): 1 (11.1%) n (%)
- TEAE: White blood cell count decreased (Chinese healthy subjects [1]; [7]): 1 (11.1%) n (%)
- increased blood ketone body (TEAE value) (Chinese healthy subjects [1]; sotagliflozin 400 mg group, 1 subject): 0.61 mmol/L
- TEAE: Alanine aminotransferase increased (Chinese healthy subjects [1]; [8]): 1 (11.1%) n (%)
- TEAE: Asthenia (Chinese healthy subjects [1]; [8]): 1 (11.1%) n (%)
- TEAE: Blood ketone body increased (Chinese healthy subjects [1]; [8]): 1 (11.1%) n (%)
- TEAE: Blood urine present (Chinese healthy subjects [1]; [8]): 1 (11.1%) n (%)
- TEAE: Constipation (Chinese healthy subjects [1]; [8]): 1 (11.1%) n (%)
- TEAE: Dermatitis (Chinese healthy subjects [1]; [8]): 1 (11.1%) n (%)
- TEAE: Dizziness (Chinese healthy subjects [1]; [8]): 1 (11.1%) n (%)
- TEAE: Haemorrhoidal haemorrhage (Chinese healthy subjects [1]; [8]): 1 (11.1%) n (%)
- TEAE: Headache (Chinese healthy subjects [1]; [8]): 1 (11.1%) n (%)
- TEAE: Mouth ulceration (Chinese healthy subjects [1]; [8]): 1 (11.1%) n (%)
- TEAEs considered treatment-related by the Investigator (Chinese healthy subjects [1]; sotagliflozin groups (200 and 400 mg)): 44.4%
- 24-hour UGE (Chinese healthy subjects [2]; sotagliflozin 200 mg qd, Day 1, mean (±SD)): 188.17 (±51.957) mmol
- 24-hour UGE (Chinese healthy subjects [2]; sotagliflozin 200 mg qd, Day 8, mean ± SD): 213.02 (±67.216) mmol
- 24-hour UGE (Chinese healthy subjects [2]; sotagliflozin 400 mg qd, Day 1, mean (±SD)): 250.18 (±38.063) mmol
- 24-hour UGE (Chinese healthy subjects [2]; sotagliflozin 400 mg qd, Day 8, mean ± SD): 263.90 (±56.665) mmol
- degree of accumulation ([3]; 200 or 400 mg qd for 8 days): less than 2 fold
- estimated increase for AUCtau for a 2-fold increase between doses ([3]; Day 1, 200 to 400 mg): 2.02 fold
- estimated increase for Cmax for a 2-fold increase between doses ([3]; Day 1, 200 to 400 mg): 1.56 fold
- estimated increase for AUCtau for a 2-fold increase between doses ([3]; Day 8, 200 to 400 mg): 1.70 fold
- estimated increase for Cmax for a 2-fold increase between doses ([3]; Day 8, 200 to 400 mg): 1.89 fold
- half-life ([3]; human, plasma, oral, 400 mg, Mean t1/2z, range over 200 and 400 mg dose levels, Day 8): 20.5 to 22.4 h
- CL/F ([3]; sotagliflozin 200 mg qd, Day 8): 267 L/h
- CL/F ([3]; sotagliflozin 400 mg qd, Day 8): 307 L/h
- maximum 24 h UGE [4]: 44 g
- selectivity for SGLT2 than that for SGLT1 (SGLT2): 20 fold
- accumulation index at steady state ([5]; EMA data, European-American populations): about 2
- Cmax with food compared to fasted condition [5, 9]: ~2.5 fold
- total exposure with food compared to fasted condition [5, 9]: ~1.5 fold
